Published values gathered from unrelated publications.
Cell line: Vero
Observed: cell growth or viability

SMILES | method | time | IC50
Cc1ccc(-c2csc(Nc3ccc4c(O)ncnc4c3)n2)cc1 | MTT | – | > 50 µM
Nc1ccc(-c2nc3ccccn3c2N)cc1 | MTT | 48 h | 88 µM
COc1cccc(CCNCc2c(N)nc(N)nc2C2CCCCC2)c1 | SRB | – | 23 µM
Cc1ccc(C)n1-c1ccc(C(=O)NNC=O)cc1 | MTT | 72 h | 211 µM
CN(C)c1ccc(-c2nc3cnccn3c2N)cc1 | MTT | 48 h | 91 µM
COc1ccc(-c2csc(Nc3ccc4c(O)ncnc4c3)n2)cc1 | MTT | – | > 50 µM
Nc1c(-c2ccc([N+](=O)[O-])cc2)nc2cnccn12 | MTT | 48 h | 80 µM
NC1=C(Cl)C(=O)c2c(C(O)CO)c[nH]c2C1=O (centres unmarked) | MTT | 72 h | > 19.5 µM
NNC(=O)c1ccncc1 | MTT | 72 h | > 450 µM
Cc1[nH]c(=O)c(CNC(=O)c2ccc(F)nc2)c2c1CCCC2 | MTT | 72 h | > 50 µg/mL
O=[N+]([O-])c1ccc(/C(O)=C/C(=S)S)cc1 | MTT | 48 h | 255 µg/mL
Oc1ncnc2cc(Nc3nc(-c4ccc(Cl)cc4)cs3)ccc12 | MTT | – | > 50 µM
Nc1ccccc1-c1nc2cnccn2c1N | MTT | 48 h | 78 µM
COc1ccc(CCNCc2c(N)nc(N)nc2-c2ccccc2)cc1 | SRB | – | > 100 µM
CC(C)(C)Nc1c(-c2ccccc2[N+](=O)[O-])nc2ccccn12 | MTT | 48 h | 78 µM
COc1ccccc1CCNCc1c(N)nc(N)nc1-c1ccccc1 | SRB | – | > 100 µM

SMILES | method | time | IC50
CC(C)(C)Nc1c(-c2ccccc2N)nc2cnccn12 | MTT | 48 h | 85 µM
COc1ccc(CCNCc2c(N)nc(N)nc2C2CCCCC2)cc1 | SRB | – | 21 µM
COc1cc(OC)cc(-c2ccc(C(=O)NCc3c4c(c(C)[nH]c3=O)CCCC4)cc2)c1 | MTT | 72 h | > 50 µg/mL
N=C1C(Cl)=C(N)C(=O)c2[nH]cc(C(O)CO)c21 (centres unmarked) | MTT | 72 h | 14 µM
Cc1ccc(C)n1-c1ccc(-c2nnco2)cc1 | MTT | 72 h | 216 µM
Oc1ncnc2cc(Nc3nc(-c4ccc(F)cc4)cs3)ccc12 | MTT | – | > 50 µM
CC(C)(C)Nc1c(-c2ccc(N)cc2)nc2cnccn12 | MTT | 48 h | 76 µM
N#Cc1nn(-c2ccc(N=Nc3ccccc3)cc2)c(=N)n(S(=O)(=O)c2ccc(N)cc2)c1=O | – | – | 55.2 µM
Nc1nc(N)c(CNCCc2ccc(Cl)cc2Cl)c(C2CCCCC2)n1 | SRB | – | 16 µM
Cc1ccc(C)n1-c1ccc(-c2nnc(-c3ccccc3Cl)[nH]2)cc1 | MTT | 72 h | 222 µM
COc1ccccc1CCNCc1c(N)nc(N)nc1C1CCCCC1 | SRB | – | 21 µM
N#Cc1nn(-c2ccc(N=Nc3ccccc3)cc2)c(=S)n(-c2ccccc2)c1=O | – | – | 42.3 µM
Nc1nc(N)c(CNCCc2ccc(F)cc2)c(C2CCCCC2)n1 | SRB | – | 22 µM
Oc1ncnc2cc(Nc3nc(-c4ccccc4)cs3)ccc12 | MTT | – | > 50 µM
Nc1ccc(-c2nc3ccccn3c2NC2CCCCC2)cc1 | MTT | 48 h | 90 µM
Nc1nc(N)c(CNCCc2cccc(F)c2)c(C2CCCCC2)n1 | SRB | – | 25 µM
